Published values of several laboratories.
Lines come from different studies, so protocols differ.
Organism: Escherichia coli
Read-out: microbial growth

COc1cccc(OC)c1C(=O)N[C@@H]1C(=O)N2[C@@H]1SC(C)(C)[C@@H]2C(=O)O
MIC (broth dilution; ATCCBAA2469): > 2050 µg/mL

C[C@H]1COCCN1c1nc(NCc2cccnc2C(F)(F)F)c2cccnc2n1
MIC (broth dilution; 25922): 128 µg/mL

COC(=O)c1cc(-c2cccc(NC(=O)Nc3ccc(F)cc3)c2)on1
MIC (broth dilution; ATCC25922): > 64 µg/mL

CO[C@H]1/C=C/O[C@@]2(C)Oc3c(C)c(O)c4c(O)c(c(/C=N/N5CCN(C)CC5)c(O)c4c3C2=O)NC(=O)/C(C)=C\C=C\[C@H](C)[C@H](O)[C@@H](C)[C@@H](O)[C@@H](C)[C@H](OC(C)=O)[C@@H]1C
MIC (broth dilution; ATCCBAA2469): > 64 µg/mL

COC(=O)c1cc(-c2ccc(OC)c(NC(=O)Nc3ccc(Cl)c(Cl)c3)c2)on1
MIC (broth dilution; ATCC25922): > 64 µg/mL

CCCCCCCCCCCC(=O)OC[C@H]1O[C@@H](n2cc(C)c(=O)[nH]c2=O)C[C@@H]1O
MIC (broth dilution): 2 µg/mL

C[n+]1ccc(/C=C2\Sc3ccccc3N2CCCN2CCCCC2)c2ccccc21.[I-]
MIC (broth dilution; ATCCBAA2469): 4 µg/mL

CNC(C)C1CCC(N)C(OC2C(N)CC(N)C(OC3OCC(C)(O)C(NC)C3O)C2O)O1 (stereo not shown)
MIC (broth dilution; R477100): 6 µM

CCCCCCC#Cc1cncc(-c2nnc(Sc3ccc([N+](=O)[O-])cc3[N+](=O)[O-])n2C)c1
MIC: ≥ 20 µg/mL

COC(=O)c1cc(-c2cccc(NC(=O)Nc3ccccc3F)c2)on1
MIC (broth dilution; ATCC25922): > 64 µg/mL

Oc1cc(Cl)ccc1Oc1ccc(Cl)cc1Cl
MIC (broth dilution; MG1655; clinical isolate): 0.5 µg/mL

CC(=O)C1=C(O)C(CC(C)C)NC1=O (stereo not shown)
MIC (K12; K12): > 200 µg/mL

Oc1cc(Cl)ccc1Oc1ccc(Cl)cc1Cl
MIC: > 3.2 µg/mL

CC1CCN(CCCN2/C(=C/c3cc[n+](C)c4ccccc34)Sc3ccccc32)CC1.[I-]
MIC (broth dilution; ATCCBAA2469): 0.5 µg/mL

Fc1c(F)c(F)c(F)c(F)c1F
MIC (ATCC25922): > 250 µg/mL

COC(=O)c1cc(-c2cccc(NC(=O)Nc3cccc(Cl)c3)c2)on1
MIC (broth dilution; ATCC25922): > 64 µg/mL

C[n+]1c(/C=C/c2c[nH]c3ccccc23)cc(/C=C2\Sc3ccccc3N2CCCN2CCCC2)c2ccccc21.[I-]
MIC (broth dilution; ATCCBAA2469): 4 µg/mL

COC(=O)c1cc(-c2cccc(NC(=O)Nc3cc(OC)ccc3OC)c2)on1
MIC (broth dilution; ATCC25922): > 64 µg/mL

CN[C@H](CC(C)C)C(=O)N[C@H]1C(=O)N[C@@H](CC(N)=O)C(=O)N[C@H]2C(=O)N[C@H]3C(=O)N[C@H](C(=O)N[C@H](C(=O)O)c4cc(O)cc(O)c4-c4cc3ccc4O)[C@H](O)c3ccc(c(Cl)c3)Oc3cc2cc(c3O[C@@H]2O[C@H](CO)[C@@H](O)[C@H](O)[C@H]2O[C@H]2C[C@](C)(N)[C@H](O)[C@H](C)O2)Oc2ccc(cc2Cl)[C@H]1O
MIC (ATCC10798): > 32 µg/mL
